This note sets out measurements from PubChem BioAssay AID493150 (Broad Institute, 2011).

“And” between values parts separate entries of the source, which are not always exact repeats. Equal values may be shown once. Results filed as inconclusive are left out. The source made the active and inactive calls.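 Rule for the calls: active = compound whose fitted half-maximal growth inhibition concentration stays within ten times its top tested dose in every replicate test; inconclusive = replicate tests disagree, or flat partial inhibition, or poor curve fit; inactive = every replicate test inactive, including wrong-direction or flat responses.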

Test system in one assay: not listed separately
The experiment in a line: Candida CaCi-2 growth reduction under fluconazole – CaCi-2 strain, Alamar Blue, dry powder, set 5, confirmation (AID 493150). Conditions: C. albicans CaCi-2 + fluconazole, Alamar Blue growth, 48 h; at 10 µM (top of the series). The method, boiled down:
(§1)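 Assay system: clinical Candida albicans isolate CaCi-2, resistant to fluconazole; amount: inoculum OD600 0.00015; medium: RPMI-based defined growth medium buffered with MOPS; also added: fluconazole 8 µg/mL; incubation: 48 h humidified 37 °C exposure, 2 h room-temperature dye step; detection: Alamar Blue fluorescence, 1:200 final dye, Ex 544 nm, Em 590 nm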
On the technique in general: Resazurin is reduced to fluorescent resorufin, in cell work by metabolically active cells.
Turning to `COC(=O)Cn1nc(-c2cncnc2)c2ccccc21`, the activity change, negative = inhibition was -5.14% (inactive).

The assay is the same for the next values; noted with them: C. albicans CaCi-2 + fluconazole, Alamar Blue growth, 48 h; at 12 µM (top of the series).
Consider `CCOC(=O)Cn1nc(-c2ccccc2)c2ccccc21`, for which the activity change, negative = inhibition was 4.8% (inactive).
For `CC(C)(C)OC(=O)Cn1nc(-c2ccccc2)c2ccccc21`, the activity change, negative = inhibition is 17.1% (inactive).
Consider `COCCn1nc(-c2ccccc2)c2ccccc21`, for which the activity change, negative = inhibition is -9.42% (inactive).
As for `COC(=O)Cn1nc(-c2ccccc2)c2ccc(C#N)cc21`, the activity change, negative = inhibition was -14.7% (inactive).
As to `CC(C)OC(=O)Cn1nc(-c2ccccc2)c2ccccc21`, the activity change, negative = inhibition was 11.7% (inactive).
Still for that read-out and setting: the result for `c1ccc(-c2nn(Cc3ncco3)c3ccccc23)cc1` reads 1.86% (inactive); that for `c1ccc(-c2nn(Cc3nn[nH]n3)c3ccccc23)cc1`, -7.06% (inactive); that for `O=C(Cn1nc(-c2ccccc2)c2ccccc21)Oc1ccccc1`, -4.43% (inactive).
On the same count and under the same terms, in the case of `COC(=O)CCn1nc(-c2ccccc2)c2ccccc21` it was 1.2% (inactive); in that of `COC(=O)Cn1nc(-c2ccc(C(F)(F)F)cc2)c2ccccc21`, -0.629% (inactive); in that of `N#CCn1nc(-c2ccccc2)c2ccccc21`, -18.5% (inactive).

A further assay deals with C. albicans CaCi-2 (fluconazole-resistant clinical isolate) + fluconazole, Alamar Blue growth, 48 h. The assay is described as above.
Settings: not given
In a few lines: as §1
With `COC(=O)Cn1nc(-c2cccc(C)c2)c2ccccc21`, the half-maximal activity concentration (AC50) is 0.647 µM.
On the same count and under the same terms, in the case of `COC(=O)Cn1nc(-c2ccccc2)c2ccc(OC)cc21` it was 7.51 µM; in that of `COC(=O)Cn1nc(-c2ccccc2)c2ccc(F)cc21`, 5.1 µM.
Same read-out and setting: in the case of `COC(=O)Cn1nc(-c2cccc(F)c2)c2ccccc21` it was 1.41 µM; in that of `COC(=O)Cn1nc(-c2ccc(OC)cc2)c2ccccc21`, 4.22 µM; in that of `COC(=O)Cn1nc(-c2ccccc2)c2ccccc21`, 1.2 µM.
For `COC(=O)Cn1nc(-c2ccc(F)cc2)c2ccccc21`, the AC50 was 5.61 µM.
Regarding `COC(=O)Cn1nc(-c2ccccc2)c2cc(OC)ccc21`, the AC50 is 10.4 µM.
As for `COC(=O)Cn1c2ccccc2c2nc3n(c(=O)c21)CCS3`, the AC50 is 3.83 µM.
For the compound `COC(=O)Cn1nc(-c2ccccc2)c2ccc(C)cc21`, the half-maximal activity concentration (AC50) is 3.14 µM.
As for `COC(=O)Cn1nc(-c2ccccc2)c2cc(C)ccc21`, the AC50 was 3.28 µM.
Same read-out and setting: in the case of `O=C(Cn1c2ccccc2c2nc3n(c(=O)c21)CCS3)N1CCCC1` it was 1.04 µM and 1.87 µM; in that of `COC(=O)Cn1nc(-c2ccccc2)c2ccc(Cl)cc21`, 3.79 µM; in that of `COC(=O)Cn1nc(-c2cccc(OC)c2)c2ccccc21`, 0.44 µM.
Same read-out and setting: in the case of `COC(=O)Cn1nc(-c2ccccc2)c2cc(F)ccc21` it was 4.63 µM; in that of `COC(=O)Cn1nc(-c2ccccc2OC)c2ccccc21`, 6.22 µM.

Broadly, the AC50 is the midpoint of the concentration-response curve, whichever way the signal moves.
